ChEMBL document CHEMBL3102806, “1,2,4-Triazole/oxime hybrids as new strategy for nitric oxide donors: Synthesis, anti-inflammatory, ulceroginicity and antiproliferative activities” (Eur J Med Chem, 2014)

What was measured:
[1] = test system: Rattus norvegicus; test: Antiinflammatory activity in albino rat assessed as inhibition of carrageenan-induced paw edema at 0.28 mmol/kg, po administered 30 mins prior to carrageenan-challenge measured after 3 hrs relative to control; type: functional
Procedure, shortened: (§1)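 Male albino rats in groups of four were fasted 24 h with water allowed. Dosing was oral at 0.28 mmol/kg, suspended in 0.5% w/v CMC; controls got CMC alone. After 30 min, 0.1 ml of 1% carrageenan in saline went subplantar into the right hind paw and saline into the left. Paw thickness was read by caliper before and at 1–5 h. % inhibition = [(VR−VL)control−(VR−VL)treated]/(VR−VL)control ×100. Mean ± SEM, n = 4, one-way ANOVA vs control.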

[2] = test system: MOLT-4; test: Growth inhibition of human MOLT4 cells assessed as cell growth at 10^-5 M after 48 hrs by sulforhodamine B assay relative to control; type: functional; conditions: MOLT-4, 48 h, read-out: Activity
Procedure, shortened: (§2)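 NCI primary screen, one-dose format across about 60 human tumour cell lines. Single addition at 10^-5 M with 48 h incubation; SRB protein-binding dye end point read spectrophotometrically. Reported as percent growth of treated cells versus untreated controls.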

[3] = test system: T47D; test: Growth inhibition of human T47D cells assessed as cell growth at 10^-5 M after 48 hrs by sulforhodamine B assay relative to control; type: functional; conditions: read-out: Activity
Procedure, shortened: (§3)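 NCI primary screen across about 60 human tumour cell lines. Single dose of 10^-5 M, cultures incubated 48 h, end point by sulforhodamine B protein staining read spectrophotometrically. Results are given as percent growth of treated cells relative to untreated control cells.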

[4] = test system: Rattus norvegicus; test: Antiinflammatory activity in albino rat assessed as inhibition of carrageenan-induced paw edema at 0.28 mmol/kg, po administered 30 mins prior to carrageenan-challenge measured after 2 hrs relative to control; type: functional; procedure, shortened: as §1
[5] = test system: BT-549; test: Growth inhibition of human BT549 cells assessed as cell growth at 10^-5 M after 48 hrs by sulforhodamine B assay relative to control; type: functional; conditions: BT-549, 48 h, read-out: Activity
Procedure, shortened: (§4)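 NCI ~60 human tumour cell line screen. Single concentration of 10^-5 M added to cultures for 48 h. End point by sulforhodamine B protein staining read spectrophotometrically. Percent growth relative to untreated control cells.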

[6] = test system: Rattus norvegicus; test: Antiinflammatory activity in albino rat assessed as inhibition of carrageenan-induced paw edema at 0.28 mmol/kg, po administered 30 mins prior to carrageenan-challenge measured after 1 hr relative to control; type: functional; procedure, shortened: as §1
[7] = Growth inhibition of human HOP92 cells assessed as cell growth at 10^-5 M after 48 hrs by sulforhodamine B assay relative to control; type: functional; conditions: HOP-92, 48 h, read-out: Activity; procedure, shortened: as §4
[8] = Growth inhibition of human NCI-ADR-RES cells assessed as cell growth at 10^-5 M after 48 hrs by sulforhodamine B assay relative to control; type: functional; conditions: read-out: Activity; procedure, shortened: as §2
[9] = test system: HOP-62; test: Growth inhibition of human HOP62 cells assessed as cell growth at 10^-5 M after 48 hrs by sulforhodamine B assay relative to control; type: functional; conditions: HOP-62, 48 h, read-out: Activity; procedure, shortened: as §4
[10] = test system: OVCAR-8; test: Growth inhibition of human OVCAR8 cells assessed as cell growth at 10^-5 M after 48 hrs by sulforhodamine B assay relative to control; type: functional; conditions: OVCAR-8, 48 h, read-out: Activity; procedure, shortened: as §2
[11] = test system: SK-MEL-28; test: Growth inhibition of human SK-MEL-28 cells assessed as cell growth at 10^-5 M after 48 hrs by sulforhodamine B assay relative to control; type: functional; conditions: SK-MEL-28, 48 h, read-out: Activity; procedure, shortened: as §3
[12] = test system: COLO 205; test: Growth inhibition of human COLO205 cells assessed as cell growth at 10^-5 M after 48 hrs by sulforhodamine B assay relative to control; type: functional; conditions: COLO 205, 48 h, read-out: Activity; procedure, shortened: as §4
[13] = Induction of nitric oxide release in phosphate buffer at 10^-4 M at pH 7.4 after 1 hr by Griess colorimetric method in presence of N-acetylcysteine; type: physicochemical; conditions: pH 7.4, 1 h, 100 µM
Procedure, shortened: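 Final drug concentration 10^-4 M, added from DMF into 1:1 50 mM phosphate buffer (pH 7.4)/MeOH containing 5 × 10^-4 M N-acetylcysteine, at 37 °C. Nitrite read with Griess reagent after 10 min at room temperature, absorbance at 546 nm. Calibration with sodium nitrite standards (10–80 nmol/ml). Reported as mol NO per mol, n = 4 reaction mixtures.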

[14] = test system: RPMI-8226; test: Growth inhibition of human RPMI8226 cells assessed as cell growth at 10^-5 M after 48 hrs by sulforhodamine B assay relative to control; type: functional; conditions: RPMI-8226, 48 h, read-out: Activity; procedure, shortened: as §2
[15] = test system: NCI-H460; test: Growth inhibition of human NCI-H460 cells assessed as cell growth at 10^-5 M after 48 hrs by sulforhodamine B assay relative to control; type: functional; conditions: NCI-H460, 48 h, read-out: Activity; procedure, shortened: as §2
[16] = Growth inhibition of human RXF393 cells assessed as cell growth at 10^-5 M after 48 hrs by sulforhodamine B assay relative to control; type: functional; conditions: RXF 393, 48 h, read-out: Activity; procedure, shortened: as §2
[17] = test system: SNB-19; test: Growth inhibition of human SNB19 cells assessed as cell growth at 10^-5 M after 48 hrs by sulforhodamine B assay relative to control; type: functional; conditions: SNB-19, 48 h, read-out: Activity; procedure, shortened: as §3
[18] = test system: NCI-H226; test: Growth inhibition of human NCI-H226 cells assessed as cell growth at 10^-5 M after 48 hrs by sulforhodamine B assay relative to control; type: functional; conditions: NCI-H226, 48 h, read-out: Activity; procedure, shortened: as §2
[19] = test system: Rattus norvegicus; test: Antiinflammatory activity in albino rat assessed as inhibition of carrageenan-induced paw edema at 0.28 mmol/kg, po administered 30 mins prior to carrageenan-challenge measured after 5 hrs relative to control; type: functional; procedure, shortened: as §1
[20] = test system: UACC-62; test: Growth inhibition of human UACC62 cells assessed as cell growth at 10^-5 M after 48 hrs by sulforhodamine B assay relative to control; type: functional; conditions: UACC-62, 48 h, read-out: Activity; procedure, shortened: as §3
[21] = test system: MDA-MB-231; test: Growth inhibition of human MDA-MB-231 cells assessed as cell growth at 10^-5 M after 48 hrs by sulforhodamine B assay relative to control; type: functional; conditions: MDA-MB-231, 48 h, read-out: Activity; procedure, shortened: as §2
[22] = test system: ACHN; test: Growth inhibition of human ACHN cells after 48 hrs by sulforhodamine B assay; type: functional
Procedure, shortened: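 NCI full ~60 cell line panel. Five 10-fold concentrations from 10^-4 to 10^-8 M, 48 h continuous exposure, SRB protein read-out. Time-zero, control and treated absorbances give percentage growth. GI50 is the concentration where [(Ti−Tz)/(C−Tz)]×100 = 50; TGI is where Ti = Tz; LC50 is where [(Ti−Tz)/Tz]×100 = −50.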

[23] = Growth inhibition of human UO31 cells after 48 hrs by sulforhodamine B assay; type: functional; conditions: UO-31, 48 h
Procedure, shortened: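 NCI 60-cell-line panel, five-dose run at 10-fold dilutions from 10^-4 to 10^-8 M, 48 h continuous exposure. Viability by SRB protein stain. Percent growth is taken from time-zero, untreated-control and treated absorbances. GI50 is the concentration giving a 50% lower net protein increase than in control cells. TGI is taken at Ti = Tz, LC50 at a 50% loss of initial protein.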

[24] = read-out: LC50 (the source's name)

| Compound | inhibition in vivo at 280 µmol/kg [1] [%] | growth at 10 µM [2] [%] | growth at 10 µM [3] [%] | inhibition in vivo at 280 µmol/kg [4] [%] | growth at 10 µM [5] [%] | inhibition in vivo at 280 µmol/kg [6] [%] | growth at 10 µM [7] [%] | growth at 10 µM [8] [%] | growth at 10 µM [9] [%] | growth at 10 µM [10] [%] | growth at 10 µM [11] [%] | growth at 10 µM [12] [%] | Activity [13] [mol/mol] | growth at 10 µM [14] [%] | growth at 10 µM [15] [%] | growth at 10 µM [16] [%] | growth at 10 µM [17] [%] | growth at 10 µM [18] [%] | inhibition in vivo at 280 µmol/kg [19] [%] | growth at 10 µM [20] [%] | further results |
| --- | --- | --- | --- | --- | --- | --- | --- | --- | --- | --- | --- | --- | --- | --- | --- | --- | --- | --- | --- | --- | --- |
| C/C(=N\O)c1ccc(NC(=O)CSc2nnc(-c3ccccc3)n2-c2ccccc2)cc1 | 63 | 95.2 | 92 | 52 | 75.3 | 50 | 30.1 | 39.3 | 64.7 | 90.8 | 48.6 | 91.1 | 0.11 | 91.2 | -34.7 | 72.5 | 45.8 | 72.4 | 66 | 76.7 | growth at 10 µM [21]: 20.9% |
| COc1ccc(-c2nnc(SCC(=O)Nc3ccc(/C(C)=N/O)cc3)n2-c2ccccc2)cc1OC | 77 | 91.7 | 68 | 63 | 65.2 | 57 | -8.56 | 90.6 | -26.4 | 42.8 | 87.3 | 99.1 | 0.15 | 91.6 | 102 | 32.4 | 75.8 | 81.9 | 76 | 82.8 | GI50 [22]: 8.08 µM; TGI [22]: > 100 µM; CC50 [22, 24]: > 100 µM; GI50 [23]: > 100 µM; TGI [23]: > 100 µM; CC50 [23, 24]: > 100 µM; growth at 10 µM [21]: 47.9% |
